Compounds with a hit are over-represented: about 2.5% of the library has one in this group of screens.
HTR2A ag: mouse Htr2a agonists via beta-arrestin recruitment, primary screen, cell-based, luminescence. 5-hydroxytryptamine receptor 2A (Mus musculus), P35363. CHO-K1 mHTR2A beta-arrestin complementation; percent of 30 µM serotonin response. activation, % at 7.6 µM. actives 0.66% (n = 360,000). AID 624169, 2012;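 active means activation above a run cutoff, the mean activation of all tested compounds plus 3 SD, cut at about 14% in these data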
VIM-2 inhibitor: VIM-2 metallo-beta-lactamase inhibitors, primary screen, biochemical, epi-absorbance readout, Pseudomonas aeruginosa enzyme; actives 0.89% (n = 290,000); purified VIM-2, nitrocefin hydrolysis, epi-absorbance fluorescence; AID 1527, 2009; inhibition, % at 5.6 µM;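 active means inhibition above the mean of all tested compounds plus 3 SD, cutoff set per screening run, cut at about 7.5% in these data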;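 further: red hydrolysis product quenches plate fluorescence so inhibitors raise well fluorescence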
dFosB act: activators of delta FosB homodimer, primary screen, biochemical, fluorescence polarization, TAMRA-CDK5 oligo, single point; purified delta FosB; percent of positive-control signal above neutral wells; activation, % at 25 µM; actives 0.99% (n = 340,000);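 active means mean activation above about 17%, with every replicate also reaching it, limit read from the data, passing the limit was not always enough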
Target sequence (P13346 whole entry, looked up): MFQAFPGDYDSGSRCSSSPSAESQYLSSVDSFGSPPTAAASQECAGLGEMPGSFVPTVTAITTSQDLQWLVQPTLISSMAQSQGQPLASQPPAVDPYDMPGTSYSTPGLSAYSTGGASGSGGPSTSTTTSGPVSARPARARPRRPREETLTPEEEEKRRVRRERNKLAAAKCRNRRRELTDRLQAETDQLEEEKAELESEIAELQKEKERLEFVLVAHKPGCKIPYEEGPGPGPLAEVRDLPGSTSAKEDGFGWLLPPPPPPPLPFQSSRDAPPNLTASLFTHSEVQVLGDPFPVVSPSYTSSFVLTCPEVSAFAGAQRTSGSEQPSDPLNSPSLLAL
IMP-1 inh: IMP-1 metallo-beta-lactamase inhibitors, primary screen, biochemical, epi-absorbance readout, Pseudomonas aeruginosa enzyme; purified IMP-1, nitrocefin hydrolysis, epi-absorbance fluorescence; actives 0.45% (n = 290,000); inhibition, % at 5.6 µM; AID 1556, 2009;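 active means inhibition above the mean plus 3 SD of all compounds in the same screening run, cut at about 4.5% in these data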
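assay system = purified recombinant IMP-1 metallo-beta-lactamase enzyme | schedule = 15 min preincubation plus 25 min reaction at 25 °C | signal = Epi-absorbance fluorescence, 480 nm excitation, 530 nm emission | read-out basis = percent inhibition from optical density relative to buffer-blank wells | controls = IMP-1 with DMSO as 0%, enzyme-free DMSO as 100%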
OPRM1 ag: OPRM1 agonists via beta-arrestin recruitment, confirmation, counter-screen for mouse HTR2A agonist project, cell-based, luminescence, single concentration | actives 5.3% (n = 2,300) | U2OS OPRM1 beta-arrestin PathHunter; DMSO 0%, DAMGO 9.3 µM 100% | shares compounds with HTR2A ag | activation, % at 9.3 µM;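 active means mean activation above the mean of DMSO-only wells plus 3 SD, cut at about 0.5% in these data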
Target sequence (P35372 whole entry, looked up): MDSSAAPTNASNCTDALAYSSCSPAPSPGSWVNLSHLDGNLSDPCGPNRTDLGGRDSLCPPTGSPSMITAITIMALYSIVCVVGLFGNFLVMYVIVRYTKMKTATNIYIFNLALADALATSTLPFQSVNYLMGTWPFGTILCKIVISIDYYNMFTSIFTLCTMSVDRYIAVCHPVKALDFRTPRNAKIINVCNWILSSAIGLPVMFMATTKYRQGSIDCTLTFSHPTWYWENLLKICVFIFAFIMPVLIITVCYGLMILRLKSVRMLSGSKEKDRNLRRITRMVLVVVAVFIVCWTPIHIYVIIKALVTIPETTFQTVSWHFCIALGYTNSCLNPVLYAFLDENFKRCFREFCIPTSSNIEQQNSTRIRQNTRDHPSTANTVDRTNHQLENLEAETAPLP
m5-HT2A ag conf: mouse HTR2A agonists, beta-arrestin recruitment, confirmation, cell-based, luminescence, CHO-K1 PathHunter, triplicate. shares compounds with HTR2A ag. DMSO 0%, 30 µM serotonin 100%. activation, % at 7.6 µM. actives 19% (n = 2,300);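 active means mean activation across triplicates above the hit threshold derived in the original primary screen, cut at about 15% in these data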
Large screens that a line does not name were inactive (follow-up assays come after a bar, where shown).

CNc1cccnc1C=NNC(N)=S	HTR2A ag 15 (no result: VIM-2 inhibitor, IMP-1 inh) | OPRM1 ag inactive | m5-HT2A ag conf inactive
CC(C)(C)NC(=O)C(c1ccc(F)cc1)N(Cc1ccccc1Cl)C(=O)c1ccn[nH]1 (stereo not drawn)	none
COc1ccc(C2=NO[C@@](CC(=O)O)(C(=O)Nc3ccc4c(c3)OCCO4)C2)cc1	HTR2A ag 16 | OPRM1 ag 1.0 | m5-HT2A ag conf inactive
CCOc1ccccc1N1CCN(Cc2cn[nH]c2-c2ccc(F)cc2)CC1	none
CCOC(=O)c1c(C)[nH]c(C(=O)OCC(=O)Nc2ccc(Cl)cn2)c1C	none (no result: VIM-2 inhibitor, IMP-1 inh)
O=C(C[n+]1ccccc1)N1CCCc2ccccc21	HTR2A ag 20 | OPRM1 ag inactive | m5-HT2A ag conf inactive
CN1CCN(NC(=O)Nc2ccc(F)cc2)CC1	HTR2A ag 15 | OPRM1 ag inactive | m5-HT2A ag conf inactive
CC(=O)OC1C=CCC2C(=O)c3cccc(O)c3C(O)C12 (stereo not drawn)	HTR2A ag 17 (no result: VIM-2 inhibitor, IMP-1 inh) | OPRM1 ag inactive | m5-HT2A ag conf inactive
CCCC(=O)N1CC2(C)CN(C(=O)CCC)CC(CCC)(C1)C2=O	HTR2A ag 16 | OPRM1 ag inactive | m5-HT2A ag conf inactive
COc1ccc(-c2c(C#N)c(SCc3c(C)noc3C)nc3c2C(=O)CC(C)(C)C3)cc1	HTR2A ag 18 | OPRM1 ag inactive | m5-HT2A ag conf inactive
CCOC(=O)C(C(=O)N(C)C)c1ncc(C(F)(F)F)cc1Cl (stereo not drawn)	HTR2A ag 19 | OPRM1 ag inactive | m5-HT2A ag conf inactive
COc1cc(OC)c(OC)cc1CN1CCN(Cc2ccco2)CC1	none
Cn1cc(C(=O)Nc2ccc(F)c(Cl)c2)cn1	none
Cc1c(C)c2c(OCC(=O)N3CCC(O)CC3)cc3c(c2oc1=O)CCC(C)(C)O3	none
CC(C)c1nc2sc3c(=S)nc[nH]c3c2c2c1CCC2	HTR2A ag 16, IMP-1 inh 4.5 | OPRM1 ag inactive | m5-HT2A ag conf inactive
O=[N+]([O-])c1cc([N+](=O)[O-])c(Oc2cccnc2Br)cc1NN1CCCCC1	none
CCOC(=O)CNC(=S)n1ncnc1N	none
CCCn1c(=O)c2sccc2n2c(CCCC(=O)NCc3cccnc3)nnc12	none
COC(=O)C(CCSC)NC(=O)Cn1ncc2c(=O)oc3ccccc3c21 (stereo not drawn)	HTR2A ag 23 | OPRM1 ag inactive | m5-HT2A ag conf inactive
CCOC(=O)C1=CC[C@@H](c2ccccc2C(F)(F)F)N(S(=O)(=O)c2ccc(C)cc2)[C@H]1c1ccc(C#N)cc1	HTR2A ag 17 (no result: VIM-2 inhibitor, dFosB act, IMP-1 inh) | OPRM1 ag inactive | m5-HT2A ag conf inactive
S=c1[nH]nc(-c2ccncc2)n1Cc1ccco1	none
CCn1nc(NC(=O)CC(C)C)c2cc3ccc(C)cc3nc21	HTR2A ag 14 | OPRM1 ag inactive | m5-HT2A ag conf inactive
COC(=O)c1ccc(Nc2nc3ccc(C)cc3n3cnnc23)cc1	none
Cc1ccc(N2C(=O)CCC2=O)c(C)c1	none (no result: VIM-2 inhibitor, IMP-1 inh)
CCOC(=O)c1ccc(NC(=O)CSCC(=O)OCC(=O)c2ccccc2)cc1	HTR2A ag 15 | OPRM1 ag inactive | m5-HT2A ag conf inactive
C#CCN(C[C@@H]1[C@@H](OC(=O)NCC2CCCCC2)[C@@H](OC(=O)NCC2CCCCC2)Cn2c(=O)ccc(=O)n21)S(=O)(=O)c1ccc(C)cc1	HTR2A ag 27 (no result: VIM-2 inhibitor, dFosB act, IMP-1 inh) | OPRM1 ag inactive | m5-HT2A ag conf 35
Cc1cccc(OCC(=O)Nc2ccc3c(C)cc(=O)oc3c2)c1	none
CCOC(=O)C1CCN(c2nc(C)cc(C)c2C#N)CC1	HTR2A ag 16 | OPRM1 ag inactive | m5-HT2A ag conf inactive
CCCCS(=O)(=O)N1CCC(C(=O)Oc2ccc(Cl)cc2)CC1	none
Cc1ccc([C@@H]2CC=C(C(=O)O)[C@H](c3ccc(C(C)(C)C)cc3)N2S(=O)(=O)c2ccc(C)cc2)cc1	HTR2A ag 24 (no result: VIM-2 inhibitor, IMP-1 inh) | OPRM1 ag inactive | m5-HT2A ag conf inactive
CC[C@@H]1C=C(C(=O)O)[C@H](c2ccc(Cl)cc2)N1S(=O)(=O)c1ccc(C)cc1	HTR2A ag 17 (no result: VIM-2 inhibitor, IMP-1 inh) | OPRM1 ag inactive | m5-HT2A ag conf inactive
CN(C)CCNC(=O)c1cc2ccccc2oc1=O	HTR2A ag 16 | OPRM1 ag inactive | m5-HT2A ag conf inactive
CC(NC(=O)C(=O)NCCCn1ccnc1)c1ccccc1 (stereo not drawn)	none
COc1cccc(/C=N/NC(=S)Nc2cccc(S(=O)(=O)N(C)C)c2)c1	none
Cc1cc(OC(C)C(=O)NCC(O)c2ccccc2)c2c(C)c(C)c(=O)oc2c1 (stereo not drawn)	none
Cc1ccc2c(=O)[nH]c(Cc3ccccc3C(=O)O)nc2c1	HTR2A ag 15 | OPRM1 ag inactive | m5-HT2A ag conf inactive
CCOC(=O)c1cc2c(ccc3nc(C)c(C)c32)[nH]c1C	none
CCOC(=O)c1cccnc1SCC(=O)Nc1ccc(C)cc1	HTR2A ag 16 | OPRM1 ag inactive | m5-HT2A ag conf inactive
CCCCCN(C(=O)CCC(=O)OCC(=O)NCCc1ccccc1)c1c(N)n(CCCC)c(=O)[nH]c1=O	none (no result: VIM-2 inhibitor, dFosB act, IMP-1 inh)
c1ccc(COc2ccc(Nc3ncnc4nc[nH]c34)cc2)cc1	HTR2A ag 17 | OPRM1 ag inactive | m5-HT2A ag conf inactive
N#Cc1ccc(OCC(=O)N2CCCC2=O)cc1	HTR2A ag 15 (no result: VIM-2 inhibitor, IMP-1 inh) | OPRM1 ag 0.7 | m5-HT2A ag conf inactive
CCOC(=O)c1ccc(NC(=O)Cn2nnc(-c3ccccc3)n2)cc1	HTR2A ag 21 | OPRM1 ag inactive | m5-HT2A ag conf inactive
CCCC[C@@H]1C=C(C(=O)O)[C@H](c2ccc3c(c2)OCO3)N1S(=O)(=O)c1ccc(C)cc1	HTR2A ag 16 (no result: VIM-2 inhibitor, IMP-1 inh) | OPRM1 ag 1.3 | m5-HT2A ag conf inactive
CC(=O)Nc1ccc2c(CN3C(=O)NC(C)(c4ccc(C)cc4)C3=O)cc(=O)oc2c1 (stereo not drawn)	none
CCOc1ccc(-c2nnn(CC(=O)Nc3cc(OC)ccc3OC)n2)cc1OCC	none
COc1ccc(-c2noc(CNS(=O)(=O)c3ccc(NC(C)=O)cc3)n2)cc1	none
COCCCNCCCOc1ccc(C(C)(C)c2ccccc2)cc1	none
C=C1CC(Cn2cc(Br)c(=O)[nH]c2=O)(c2ccc(-c3ccccc3)cc2)OC1=O (stereo not drawn)	none (no result: VIM-2 inhibitor, IMP-1 inh)
CCOc1ncccc1C(=O)Nc1cc(S(=O)(=O)N2CCCCC2)ccc1OC	none (no result: VIM-2 inhibitor, IMP-1 inh)

Screening results: PubChem BioAssay, several laboratories
